Hits are enriched below; roughly 2.9% of the tested compounds scored in any of these assays.
Cneo AK release = Cryptococcus neoformans cell lysis inducers, primary screen, AK release luminescence, single concentration; AID 651654, 2012; C. neoformans lysis, adenylate kinase release luminescence, 4 h; normalised: neutral wells 0, clomiphene wells 100; hit rate 0.2% among 360,000; lysis activity, % at 15 µM;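 active means mean lysis activity across replicates of at least 80%, whatever share of replicates individually reach that level; inactive means mean lysis activity below 80%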
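Assay system: log-phase C. neoformans yeast / Quantity: yeast cell density of 5 × 10^6 cells/mL / Medium: fresh YPD growth medium / Compound: single dose / Timing: static 4 h at 37 °C with compound, 1 h detection / Measured by: adenylate kinase release luminescence / Read-out: lysis from increased AK signal / Benchmarks: Clomiphene as positive lysis control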
PAX8 reporter = inhibitors of PAX8-driven TPO luciferase reporter, primary screen, RMG-I cells, single concentration; SteadyGlo, 24 h; inhibition, % at 12.6 µM; hit rate 1.2% among 360,000;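 active means mean replicate inhibition at least 60% with every replicate also reaching 60%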;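 further: luciferase light reporting Pax8 driven TPO promoter activity; plate controls were median of neutral control wells for no effect and mitoxantrone controls for full effect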
CDK5 p35 inh = inhibitors of human CDK5/p35 kinase, primary screen, biochemical, single concentration; hit rate 0.01% among 330,000; Cyclin-dependent kinase 5 (Homo sapiens) + Cyclin-dependent kinase 5 activator 1 (Homo …; inhibition, % at 10 µM; Recombinant CDK5/p35, ADP-Glo luminescence, 60 min;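 active means highest replicate inhibition of at least 50% and at least 75% of replicates reaching 50%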;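 further: plate controls were DMSO neutral control for no effect and GW8510 at 10 µM for full effect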
Target sequence (Q00535 whole entry, looked up): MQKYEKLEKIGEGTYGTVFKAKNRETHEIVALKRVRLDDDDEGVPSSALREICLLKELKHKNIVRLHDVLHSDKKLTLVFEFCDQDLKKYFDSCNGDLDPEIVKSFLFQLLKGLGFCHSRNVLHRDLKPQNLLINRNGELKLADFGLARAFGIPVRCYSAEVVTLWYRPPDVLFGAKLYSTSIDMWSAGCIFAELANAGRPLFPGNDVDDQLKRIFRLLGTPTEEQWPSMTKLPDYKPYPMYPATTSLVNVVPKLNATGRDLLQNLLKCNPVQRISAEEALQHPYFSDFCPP
Target sequence (Q15078 whole entry, looked up): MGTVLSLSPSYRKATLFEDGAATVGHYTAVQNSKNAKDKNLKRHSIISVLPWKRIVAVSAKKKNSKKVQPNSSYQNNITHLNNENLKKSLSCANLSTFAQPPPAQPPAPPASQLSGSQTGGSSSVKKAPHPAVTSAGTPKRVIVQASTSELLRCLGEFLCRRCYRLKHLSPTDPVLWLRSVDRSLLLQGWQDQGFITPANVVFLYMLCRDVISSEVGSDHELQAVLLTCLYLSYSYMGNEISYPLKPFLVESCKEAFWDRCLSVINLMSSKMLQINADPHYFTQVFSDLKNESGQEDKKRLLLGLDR
HIV Env fusion = inhibitors of HIV-1 Env-driven cell-cell fusion, primary screen, HeLa-JRFL effector, CEM21 target cells, luciferase; inhibition, % at 12.3 µM; hit rate 1.1% among 360,000; AID 651610, 2012;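 active means mean replicate inhibition score of at least 50 and every replicate individually at or above 50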;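 further: 0% = plate neutral controls and 100% = maraviroc near 300 nM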
dFosB act = activators of delta FosB homodimer, primary screen, biochemical, fluorescence polarization, TAMRA-CDK5 oligo, single point | hit rate 0.99% among 340,000 | Protein FosB (Mus musculus), P13346 | purified delta FosB; percent of positive-control signal above neutral wells | activation, % at 25 µM | AID 493131, 2011;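 active means mean activation above about 17%, with every replicate also reaching it, limit read from the data, passing the limit was not always enough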
INS-1E GSIS act = GLuc luminescence reporter in INS-1E cells, primary screen for activators of glucose-dependent secretion of insulin | hit rate 0.61% among 370,000 | AID 743287, 2014 | activation, % at 16.6 µM | INS-1E GLuc reporter insulin secretion, 2-3 h;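 active means lowest replicate activation of at least 40%, so every replicate reaches that level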;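 further: 0% = median of neutral control wells and 100% = median of IBMX positive control wells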
* marks the source's active call; other numbers are inactive results; . = no result given; [ ] = another dose, or the depositor's remark.

SMILES | Cneo AK release | PAX8 reporter | CDK5 p35 inh | HIV Env fusion | dFosB act | INS-1E GSIS act
CN1CCN(CCCNC(=O)c2ccc(/C=C3\Sc4ccccc4N(Cc4ccccc4F)C3=O)cc2)CC1 | . | -1 | 2 | 4 | -21 | 120*
Cc1ccc(OCC(=O)Nc2c[nH]c(=O)[nH]c2=O)cc1C | . | -9 | -1 | -47 | -3 | 8
CCC(C)Sc1cccc(-c2nc3cnccn3c2NC2CCCCC2)c1 (configuration not stated) | -3 | 13 | 0 | 21 | -8 | 170*
Cc1ccccc1CN(C)C[C@@H]1OCc2cnnn2CCCC(=O)N([C@H](C)CO)C[C@@H]1C | 18 | . | . | -5[16.7 µM] | . | 7
C[C@@H]1CN([C@@H](C)CO)C(=O)c2cc(NC(=O)Nc3ccc4c(c3)OCO4)ccc2O[C@@H]1CN(C)S(=O)(=O)c1cccs1 | 0 | . | . | -7[16.7 µM] | . | 1
Cc1noc(C)c1NC(=O)N(C)C[C@H]1Oc2cc(C#CCC3CCCC3)ccc2S(=O)(=O)N([C@@H](C)CO)C[C@@H]1C | 0 | 66* | . | . | . | -4
C/C=C/c1ccc([C@H]2[C@H](CO)N3CCCCN(C(=O)Nc4ccc(OC)cc4)C[C@@H]23)cc1 | -1 | -13 | . | . | . | -21
COC(=O)[C@]1(C)N[C@H](CN(C)S(=O)(=O)c2ccc(-c3ccccc3)cc2)[C@@H]2C(=O)N(Cc3ccccc3)C(=O)[C@@H]21 | 0 | 8 | -2 | 81* | -7 | -6
N#Cc1ccc(-c2ccc3c(c2)[C@@H]2[C@@H](CCN2C(=O)CN2CCOCC2)[C@H](CO)N3)cc1 | 1 | 2 | . | . | . | 22
CCC(OC(=O)c1ccc(S(C)(=O)=O)c([N+](=O)[O-])c1)C(=O)NC1C2CC3CC(C2)CC1C3 (configuration not stated) | 2 | 94* | . | -108 | . | 27
Cc1ccccc1N=CC=C1OC(C)(C)C(C)(C)O1 | 2 | 79* | 0 | . | -10 | -6
Cc1ccccc1NC(=O)Nc1nc(C(N)Cc2ccccc2)cs1 (configuration not stated) | 6 | . | . | 8 | . | -18
O=C(C[C@@H]1C=C[C@@H](NC(=O)Nc2ccc(C(F)(F)F)cc2)[C@@H](CO)O1)NCc1cccc(F)c1 | . | 25 | . | 10[16.7 µM] | . | .
Cc1nn(-c2ccccc2)c(C)c1/C=N/Nc1nc2ccccc2[nH]1 | -6 | 2 | 2 | -342 | 27* | -19
CO[C@H](C(=O)N(C)C[C@H]1OCc2ccccc2-c2c(n(C)c3ccccc23)C(=O)N([C@H](C)CO)C[C@H]1C)c1ccccc1 | -4 | 1 | . | -99[16.7 µM] | . | -6
COc1c(O[C@@H]2O[C@H](CO)[C@@H](O)[C@H](O)[C@H]2O)cc2c(c1OC)-c1ccc(SC)c(=O)cc1C(NC(C)=O)CC2 (some centres not stated) | 0 | -3 | 0 | -16 | -3 | -6
C[C@@H]1CN([C@H](C)CO)C(=O)c2cc(NC(=O)Cc3cn(C)c4ccccc34)ccc2O[C@H]1CN(C)S(=O)(=O)c1cccs1 | -3 | . | . | . | . | -6
CCc1cccc(OCC2Cn3c(nc4c3c(=O)n(C)c(=O)n4C)O2)c1 (configuration not stated) | 3 | 18 | 0 | 9 | -7 | -6
Fc1ccc(-n2nnnc2-c2cnc(-c3cccs3)nc2C(F)(F)F)cc1 | . | . | 0 | 77* | -3 | .
C[C@H](CO)N1C[C@H](C)[C@H](CN(C)S(=O)(=O)c2ccc(F)cc2)OCCCC[C@H](C)Oc2ccc(NS(=O)(=O)c3ccc(F)cc3)cc2C1=O | -11 | 54 | . | -125[16.7 µM] | . | -19
O=C(Nc1nc2ccccc2n1Cc1ccc(Cl)cc1)c1ccco1 | . | . | 1 | . | -1 | 48*
C=C1CCN([C@@H](CC(C)C)C(=O)Nc2ccc(OC)cc2)S(=O)(=O)c2ccccc21 | 3 | -2 | -1 | 102* | -4 | -32
Brc1ccc2c(c1)C(C1=NCCN1)c1ccccc1CS2 (configuration not stated) | 0 | 11 | -1 | 62* | 2 | 1
CCc1ccc2[nH]c(=O)c(C(c3nnnn3Cc3ccc(OC)cc3)N3CCOCC3)cc2c1 (configuration not stated) | 0 | . | 0 | 78* | -4 | 3
COc1ccccc1S(=O)(=O)N1CC[C@@H]2[C@H](CO)Nc3ccc(-c4ccc(F)cc4)cc3[C@@H]21 | -5 | 67* | . | . | . | -3
SMILES | Cneo AK release | PAX8 reporter | CDK5 p35 inh | HIV Env fusion | dFosB act | INS-1E GSIS act
O=C1c2cccc3cccc(c23)C(=O)N1CCN1CCN(CC(O)COCc2ccc(Cl)cc2)CC1 (configuration not stated) | . | 1 | -7 | -70 | 13 | -28
Cc1ccc(-n2sc3cc(F)ccc3c2=O)c(C)c1 | -12 | 8 | . | 61 | . | 207*
O=S(=O)(NCC[C@H]1CC[C@H](NS(=O)(=O)c2ccccc2Cl)[C@@H](CO)O1)c1ccc(Cl)cc1 | 11 | 14 | . | -4[16.7 µM] | . | -21
COc1cc2c(cc1OC)/C(=C/C(=O)c1ccc(OC)c([N+](=O)[O-])c1)NCC2 | 2 | 2 | 0 | 23 | -13 | 51*
O=C(CCN1C(=O)/C(=C/c2ccccc2Cl)SC1=S)NNC(=O)c1cccnc1 | . | -12 | -2 | 5 | 2 | 2
COc1ccccc1C(=O)N1C[C@H]2[C@@H](c3ccccc31)[C@@H](CO)N2CC1CCCC1 | -1 | 15 | . | . | . | 1
CN=C1SC(CC(=O)Nc2ccccc2F)C(=O)N1/N=C/c1ccc(O)c(OC)c1 (configuration not stated) | . | -7 | 0 | -52 | -3 | .
CCOc1ncccc1C(=O)NC(C)CCc1ccccc1 (configuration not stated) | 0 | -10 | 0 | -20 | 0 | 51*
COc1ccc(S(=O)(=O)Nc2ccc3c(c2)CC(=O)N([C@H](C)CO)C[C@H](C)[C@H](CN(C)S(=O)(=O)c2ccc(C)cc2)O3)cc1 | -8 | -5 | . | 99*[16.7 µM] | . | -8
CCOC(=O)c1c(CSc2cccs2)n(C)c2cc(Br)c(O)c(CN(C)C)c12 | 0 | -6 | 1 | 85* | -14 | -41
COc1ccc(NC(=O)C2(c3ccc(NC(=O)c4ccc(OC)cc4)cc3)CCCC2)cc1 | 1 | -18 | 0 | 4 | 0 | 98*
CO[C@@H]1CN(C)C(=O)c2cc(NS(=O)(=O)c3ccccc3)ccc2OC[C@@H](C)N(C)C[C@@H]1C | . | 0 | . | 5[16.7 µM] | . | 1
CCC(=O)Nc1cc(-c2nn(C)c(=O)c3ccccc23)ccc1OC | -2 | . | 2 | -8 | -11 | .
Nc1ccc2nc(-c3cc(Cl)c(N)c(Cl)c3)[nH]c2c1 | -4 | -18 | 1 | -195 | -8 | .
COc1ccc(NC(=O)N(C)C[C@H]2Oc3ncc(C#CCC(C)C)cc3C(=O)N([C@@H](C)CO)C[C@@H]2C)cc1 | -1 | . | . | 8[16.7 µM] | . | -9
CCSc1nnc2ccc(-c3cccs3)nn12 | -2 | -43 | -2 | -3 | -34 | 43*
C[C@H](CO)N1C[C@H](C)[C@H](CN(C)Cc2ccc(Cl)c(Cl)c2)OCCCC[C@H](C)Oc2ccc(NC(=O)Nc3ccccc3)cc2C1=O | 11 | 100* | . | 71*[16.7 µM] | . | 0

From PubChem BioAssay
